In one data set the test system is Liver microsome. As to the kind of experiment: Drug level in human liver microsomes treated with lapatinib at 50 uM by LC/MS/MS analysis. It counts as ADME. In short, it runs like this: (§1)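 Lapatinib 50 μM (added in DMSO) incubated 30 min at 37°C in 100 mM potassium phosphate pH 7.4 with HLM 1 mg/mL or recombinant CYP3A4+b5 / CYP3A5+b5 100 pmol/mL. Reaction started with NADPH 1 mM. Protein re-isolated by ultracentrifugation (100,000 x g, 4°C, 60 min), washed (KCl/EDTA), resuspended in phosphate buffer, ±2 mM ferricyanide 10 min 37°C, quenched with acetonitrile, then high-resolution LC/MS profiling.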
For orientation: Liver microsomes are a subcellular fraction often used to study metabolism.

In another data set the target is Cytochrome P450 3A4 (Homo sapiens, UniProt P08684). The data set is described as follows: Activity of recombinant CYP3A4 (unknown origin) assessed as compound formation treated with lapatinib at 50 uM by LC/MS/MS analysis. It counts as ADME. The note with it: recombinant enzyme. Put shortly:
as §1

A short description of data set [1]: Retention time of the compound by LC/MS/MS analysis relative to lapatinib. It counts as physicochemical. In short, it runs like this: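 Phenyl UPLC column (1.7 μm, 2.1 x 100 mm), 0.1% formic acid in water/acetonitrile, 0.4 mL/min. Gradient: 10% organic for 1 min, to 90% over 13 min, held 0.5 min. Detection by accurate-mass MS. Retention times expressed relative to lapatinib.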

The target in the next data set is Cytochrome P450 3A5 (Homo sapiens, UniProt P20815). The data set is described as follows: Activity of recombinant CYP3A5 (unknown origin) assessed as compound formation treated with lapatinib at 50 uM by LC/MS/MS analysis. The following applies: recombinant enzyme. It counts as ADME. Put shortly: as §1
Sequence of Cytochrome P450 3A5 (P20815 whole entry): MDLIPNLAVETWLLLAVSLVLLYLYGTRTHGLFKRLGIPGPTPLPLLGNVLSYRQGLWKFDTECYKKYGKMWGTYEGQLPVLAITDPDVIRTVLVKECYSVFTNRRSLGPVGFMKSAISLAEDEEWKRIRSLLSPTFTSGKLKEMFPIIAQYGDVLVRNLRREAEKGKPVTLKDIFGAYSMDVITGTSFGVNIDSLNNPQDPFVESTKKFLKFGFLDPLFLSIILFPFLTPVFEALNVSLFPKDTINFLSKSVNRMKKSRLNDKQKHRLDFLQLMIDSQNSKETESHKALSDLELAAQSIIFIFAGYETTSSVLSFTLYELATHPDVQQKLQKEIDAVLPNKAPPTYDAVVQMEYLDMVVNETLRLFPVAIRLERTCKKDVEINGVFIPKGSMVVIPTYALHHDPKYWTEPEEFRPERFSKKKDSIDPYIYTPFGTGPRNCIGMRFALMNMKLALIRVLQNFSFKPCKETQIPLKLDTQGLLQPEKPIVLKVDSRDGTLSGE

Sequence of Cytochrome P450 3A4 (P08684 whole entry): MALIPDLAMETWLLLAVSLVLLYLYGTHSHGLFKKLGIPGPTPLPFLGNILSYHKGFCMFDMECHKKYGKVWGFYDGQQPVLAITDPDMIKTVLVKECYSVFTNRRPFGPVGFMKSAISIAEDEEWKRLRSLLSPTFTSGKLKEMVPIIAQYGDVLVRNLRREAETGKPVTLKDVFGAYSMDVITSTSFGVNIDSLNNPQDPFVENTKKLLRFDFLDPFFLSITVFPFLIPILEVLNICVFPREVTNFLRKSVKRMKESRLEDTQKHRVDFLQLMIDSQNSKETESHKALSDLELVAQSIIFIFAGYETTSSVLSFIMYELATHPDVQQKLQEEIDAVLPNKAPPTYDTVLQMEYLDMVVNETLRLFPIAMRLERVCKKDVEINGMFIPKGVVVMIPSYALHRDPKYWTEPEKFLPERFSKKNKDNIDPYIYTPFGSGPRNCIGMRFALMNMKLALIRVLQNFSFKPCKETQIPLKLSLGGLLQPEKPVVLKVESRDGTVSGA

As to `OCc1ccc(-c2ccc3ncnc(Nc4ccc(OCc5cccc(F)c5)c(Cl)c4)c3c2)o1`, the Drug metabolism result with Liver microsome, on Cytochrome P450 3A4 and on Cytochrome P450 3A5 was “metabolite_detected” each time. In addition, the Ratio in data set [1] is 1.13.

The values are drawn from ChEMBL document CHEMBL3525913, “Metabolism-dependent inhibition of CYP3A4 by lapatinib: evidence for formation of a metabolic intermediate complex with a nitroso/oxime metabolite formed via a nitrone intermediate” (Drug Metab Dispos, 2013).
